A value given as a limit tells only on which side of the number the result lay.

Vascular endothelial growth factor receptor 2, sequence (P35968 whole entry): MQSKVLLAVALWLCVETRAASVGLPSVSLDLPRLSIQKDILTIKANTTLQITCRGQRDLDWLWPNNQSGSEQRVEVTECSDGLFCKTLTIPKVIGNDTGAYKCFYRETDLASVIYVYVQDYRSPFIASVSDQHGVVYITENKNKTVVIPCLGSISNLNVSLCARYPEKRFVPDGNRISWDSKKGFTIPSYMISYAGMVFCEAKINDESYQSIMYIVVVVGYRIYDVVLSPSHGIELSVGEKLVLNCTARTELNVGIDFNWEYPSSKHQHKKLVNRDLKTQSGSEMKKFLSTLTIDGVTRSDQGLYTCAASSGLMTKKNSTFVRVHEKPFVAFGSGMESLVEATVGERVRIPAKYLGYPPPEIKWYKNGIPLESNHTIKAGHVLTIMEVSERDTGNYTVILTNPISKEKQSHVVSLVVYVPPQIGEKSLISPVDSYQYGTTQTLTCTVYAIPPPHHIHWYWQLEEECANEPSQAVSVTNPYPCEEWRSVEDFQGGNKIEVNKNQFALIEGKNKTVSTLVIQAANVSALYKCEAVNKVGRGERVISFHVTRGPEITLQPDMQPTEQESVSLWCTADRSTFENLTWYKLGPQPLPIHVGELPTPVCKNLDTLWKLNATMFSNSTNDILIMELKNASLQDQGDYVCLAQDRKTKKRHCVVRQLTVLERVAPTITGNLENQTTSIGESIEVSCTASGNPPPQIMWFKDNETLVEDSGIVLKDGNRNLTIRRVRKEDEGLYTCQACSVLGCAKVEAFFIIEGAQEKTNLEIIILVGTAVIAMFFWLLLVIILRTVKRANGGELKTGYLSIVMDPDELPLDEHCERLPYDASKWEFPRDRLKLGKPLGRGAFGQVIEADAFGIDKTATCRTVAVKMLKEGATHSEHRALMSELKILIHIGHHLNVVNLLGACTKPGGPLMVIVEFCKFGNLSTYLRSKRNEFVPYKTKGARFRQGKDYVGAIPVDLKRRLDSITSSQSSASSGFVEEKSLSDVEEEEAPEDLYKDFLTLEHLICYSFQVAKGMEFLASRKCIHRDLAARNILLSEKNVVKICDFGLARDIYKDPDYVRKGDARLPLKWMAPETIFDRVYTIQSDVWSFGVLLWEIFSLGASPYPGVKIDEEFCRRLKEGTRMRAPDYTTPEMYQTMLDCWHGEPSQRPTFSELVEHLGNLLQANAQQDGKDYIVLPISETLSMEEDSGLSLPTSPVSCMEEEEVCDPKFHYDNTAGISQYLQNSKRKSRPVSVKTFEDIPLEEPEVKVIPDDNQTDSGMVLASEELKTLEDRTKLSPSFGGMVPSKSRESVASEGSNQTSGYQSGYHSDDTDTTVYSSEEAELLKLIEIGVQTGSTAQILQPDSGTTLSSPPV

For the first assay, the target named is Serine/threonine-protein kinase B-raf (Homo sapiens, UniProt P15056). Briefly: Inhibition of BRAF (unknown origin) incubated for 10 mins using FAM-labeled peptide and ATP by mobility shift assay.
Serine/threonine-protein kinase B-raf, sequence (P15056 whole entry): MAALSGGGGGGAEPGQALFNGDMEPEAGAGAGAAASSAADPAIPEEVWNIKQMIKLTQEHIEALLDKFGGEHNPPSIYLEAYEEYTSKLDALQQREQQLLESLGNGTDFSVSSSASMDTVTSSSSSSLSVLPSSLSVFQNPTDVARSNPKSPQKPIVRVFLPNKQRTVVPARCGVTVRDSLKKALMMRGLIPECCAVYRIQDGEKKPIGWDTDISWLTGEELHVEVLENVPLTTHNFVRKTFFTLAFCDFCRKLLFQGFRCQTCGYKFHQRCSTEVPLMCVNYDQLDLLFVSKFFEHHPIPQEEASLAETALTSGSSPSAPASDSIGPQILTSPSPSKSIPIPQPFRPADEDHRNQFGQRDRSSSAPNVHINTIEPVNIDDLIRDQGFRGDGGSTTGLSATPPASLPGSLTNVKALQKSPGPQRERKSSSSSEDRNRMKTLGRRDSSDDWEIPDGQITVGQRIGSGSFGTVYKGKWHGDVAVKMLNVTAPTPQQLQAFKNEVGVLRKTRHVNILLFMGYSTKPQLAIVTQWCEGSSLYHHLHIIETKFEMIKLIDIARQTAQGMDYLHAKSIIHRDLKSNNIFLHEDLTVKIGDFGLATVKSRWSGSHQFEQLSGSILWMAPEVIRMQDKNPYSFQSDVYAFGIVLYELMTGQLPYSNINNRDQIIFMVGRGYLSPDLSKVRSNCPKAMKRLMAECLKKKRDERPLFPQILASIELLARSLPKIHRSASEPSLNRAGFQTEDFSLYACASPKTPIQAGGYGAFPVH
Conditions: not given
For `CNC(=O)c1cc(Oc2ccc(C3=NNC(c4ccc(OC)cc4)C3)cc2)ccn1` (configuration not stated), the 50% inhibitory concentration (IC50) is over 50 µM.
Turning to `CNC(=O)c1cc(Oc2ccc(C3=NNC(c4ccccc4)C3)cc2)ccn1` (configuration not stated), the IC50 amounted to 3.9 µM.
On to `CNC(=O)c1cc(Oc2ccc(C3CC(c4ccc([N+](=O)[O-])cc4)=NN3)cc2)ccn1` (configuration not stated), for which the half-maximal inhibitory concentration (IC50) is over 50 µM.

Another assay has as its system PC-3. Description: Cytotoxicity against human PC3 cells assessed as reduction in cell viability incubated for 72 hrs by MTT assay. It counts as functional, cell-based. To be noted: PC-3, 72 h. The procedure, abridged: (§1)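 Cells grown in MEM with 10% FBS; about 4×10^3 cells per well, pre-incubated 24 h at 37 °C in 5% CO2, then exposed to compound for 72 h. Seven concentrations, threefold serial dilution from 100 ug/mL initial. MTT at 5 µg/mL terminal concentration for 4 h; formazan dissolved in DMSO, absorbance read at 492 nm against 630 nm reference. IC50 is the average of two determinations.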
In the case of `CNC(=O)c1cc(Oc2ccc(C3CC(c4ccc([N+](=O)[O-])cc4)=NN3C(N)=S)cc2)ccn1` (configuration not stated), the IC50 is over 50 µM.
As for `CNC(=O)c1cc(Oc2ccc(C3=NN(C(N)=S)C(c4ccc(Cl)cc4)C3)cc2)ccn1` (configuration not stated), the IC50 was over 50 µM.
Still for that read-out and setting: as for `CNC(=O)c1cc(Oc2ccc(NC(=O)Nc3ccc(Cl)c(C(F)(F)F)c3)cc2)ccn1` [SORAFENIB], the figure is 3.18 to 3.24 µM; as for `CNC(=O)c1cc(Oc2ccc(C3=NNC(c4ccc(OC)cc4)C3)cc2)ccn1` (configuration not stated), 7.74 µM.
Regarding `CNC(=O)c1cc(Oc2ccc(C3=NN(C(N)=S)C(c4ccc(C#N)cc4)C3)cc2)ccn1` (configuration not stated), the IC50 was over 50 µM.
On to `CNC(=O)c1cc(Oc2ccc(C3=NNC(c4ccccc4)C3)cc2)ccn1` (configuration not stated), for which the IC50 worked out at 4.52 µM.
On the same count and under the same terms, the same measure for `CNC(=O)c1cc(Oc2ccc(C3=NNC(c4ccc(F)cc4)C3)cc2)ccn1` (configuration not stated): 6.77 µM; for `CNC(=O)c1cc(Oc2ccc(C3=NNC(c4cc(OC)c(OC)c(OC)c4)C3)cc2)ccn1` (configuration not stated): 28.3 µM; for `CNC(=O)c1cc(Oc2ccc(C3=NN(C(N)=S)C(c4ccc(F)cc4)C3)cc2)ccn1` (configuration not stated): over 50 µM.
The same measure, in the same setting: as for `CNC(=O)c1cc(Oc2ccc(C3=NN(C(N)=S)C(c4cccc(Cl)c4Cl)C3)cc2)ccn1` (configuration not stated), the figure is 15.9 µM; as for `CNC(=O)c1cc(Oc2ccc(C3=NNC(c4ccc(Cl)cc4Cl)C3)cc2)ccn1` (configuration not stated), 7.3 µM; as for `CNC(=O)c1cc(Oc2ccc(C3=NNC(c4ccc(Cl)c(Cl)c4)C3)cc2)ccn1` (configuration not stated), 36.2 µM.
For the compound `CNC(=O)c1cc(Oc2ccc(C3=NNC(c4ccc([N+](=O)[O-])cc4)C3)cc2)ccn1` (configuration not stated), the IC50 was over 50 µM.
On the same count and under the same terms, as for `CNC(=O)c1cc(Oc2ccc(C3=NNC(c4ccc(Br)cc4)C3)cc2)ccn1` (configuration not stated), the figure is over 50 µM; as for `CNC(=O)c1cc(Oc2ccc(C3=NN(C(N)=S)C(c4cccc([N+](=O)[O-])c4)C3)cc2)ccn1` (configuration not stated), over 50 µM; as for `CNC(=O)c1cc(Oc2ccc(C3=NNC(c4ccc(F)cc4Cl)C3)cc2)ccn1` (configuration not stated), 24.2 µM.
On to `CNC(=O)c1cc(Oc2ccc(C3=NNC(c4ccc(C#N)cc4)C3)cc2)ccn1` (configuration not stated), for which the half-maximal inhibitory concentration (IC50) was determined as 9.91 µM.

The test system of the next assay is HepG2. Briefly: Cytotoxicity against human HepG2 cells assessed as reduction in cell viability incubated for 72 hrs by MTT assay. The class given is functional, cell-based. To be noted: HepG2, 72 h. In short, it runs like this: as §1
Take `CNC(=O)c1cc(Oc2ccc(C3CC(c4ccc([N+](=O)[O-])cc4)=NN3C(N)=S)cc2)ccn1` (configuration not stated): the IC50 was over 50 µM.
As for `CNC(=O)c1cc(Oc2ccc(C3=NN(C(N)=S)C(c4ccc(Cl)cc4)C3)cc2)ccn1` (configuration not stated), the IC50 was over 50 µM.
As for `CNC(=O)c1cc(Oc2ccc(C3CC(c4ccc(Cl)cc4)=NN3)cc2)ccn1` (configuration not stated), the IC50 came to 10.9 µM.
Same read-out and setting: the same measure for `CNC(=O)c1cc(Oc2ccc(C3=NNC(c4ccc(OC)cc4)C3)cc2)ccn1` (configuration not stated): 9.64 µM; for `CNC(=O)c1cc(Oc2ccc(C3=NN(C(N)=S)C(c4ccc(C#N)cc4)C3)cc2)ccn1` (configuration not stated): over 50 µM.
Same read-out and setting: as for `CNC(=O)c1cc(Oc2ccc(C3CC(c4ccc(Br)cc4)=NN3)cc2)ccn1` (configuration not stated), the figure is 16.9 µM.
For `CNC(=O)c1cc(Oc2ccc(C3=NNC(c4ccccc4)C3)cc2)ccn1` (configuration not stated), the IC50 came out at 1.5 µM.
Turning to `CNC(=O)c1cc(Oc2ccc(C3=NNC(c4ccc(F)cc4)C3)cc2)ccn1` (configuration not stated), the IC50 worked out at 5.28 µM.
Still for that read-out and setting: the same measure for `CNC(=O)c1cc(Oc2ccc(C3=NNC(c4cc(OC)c(OC)c(OC)c4)C3)cc2)ccn1` (configuration not stated): 24.3 µM; for `CNC(=O)c1cc(Oc2ccc(C3=NNC(c4cccc([N+](=O)[O-])c4)C3)cc2)ccn1` (configuration not stated): 26.5 µM; for `CNC(=O)c1cc(Oc2ccc(C3CC(c4ccc([N+](=O)[O-])cc4)=NN3)cc2)ccn1` (configuration not stated): 28.9 µM.
Regarding `CNC(=O)c1cc(Oc2ccc(C3=NN(C(N)=S)C(c4ccc(F)cc4)C3)cc2)ccn1` (configuration not stated), the IC50 was over 50 µM.
On the same count and under the same terms, as for `CNC(=O)c1cc(Oc2ccc(C3=NN(C(N)=S)C(c4cccc(Cl)c4Cl)C3)cc2)ccn1` (configuration not stated), the figure is 1.89 µM; as for `CNC(=O)c1cc(Oc2ccc(C3=NNC(c4ccc(OC)c(OC)c4OC)C3)cc2)ccn1` (configuration not stated), 15.7 µM.
Still for that read-out and setting: the same measure for `CNC(=O)c1cc(Oc2ccc(C3=NNC(c4cccc(Cl)c4Cl)C3)cc2)ccn1` (configuration not stated): 4.99 µM; for `CNC(=O)c1cc(Oc2ccc(C3=NNC(c4ccc(Cl)c(Cl)c4)C3)cc2)ccn1` (configuration not stated): 14.4 µM.
On to `CNC(=O)c1cc(Oc2ccc(C3=NNC(c4ccc([N+](=O)[O-])cc4)C3)cc2)ccn1` (configuration not stated), for which the IC50 was over 50 µM.
The same measure, in the same setting: as for `CNC(=O)c1cc(Oc2ccc(C3=NNC(c4ccc(Br)cc4)C3)cc2)ccn1` (configuration not stated), the figure is 57.6 µM; as for `CNC(=O)c1cc(Oc2ccc(C3=NN(C(N)=S)C(c4cccc([N+](=O)[O-])c4)C3)cc2)ccn1` (configuration not stated), over 50 µM; as for `CNC(=O)c1cc(Oc2ccc(C3=NNC(c4ccc(F)cc4Cl)C3)cc2)ccn1` (configuration not stated), 11.5 µM.
On to `CNC(=O)c1cc(Oc2ccc(C3=NNC(c4ccc(C#N)cc4)C3)cc2)ccn1` (configuration not stated), for which the IC50 came out at 15 µM.

Another assay has as its system MCF7. Briefly: Cytotoxicity against human MCF7 cells assessed as reduction in cell viability incubated for 72 hrs by MTT assay. The note with it: MCF7, 72 h. The class given is functional, cell-based. The procedure, abridged: as §1
As for `CNC(=O)c1cc(Oc2ccc(C3CC(c4ccc(Cl)cc4)=NN3)cc2)ccn1` (configuration not stated), the IC50 came to 15.3 µM.
The same measure, in the same setting: as for `CNC(=O)c1cc(Oc2ccc(C3=NNC(c4ccc(OC)cc4)C3)cc2)ccn1` (configuration not stated), the figure is 11 µM.
The same measure, in the same setting: the same measure for `CNC(=O)c1cc(Oc2ccc(C3CC(c4ccc(Br)cc4)=NN3)cc2)ccn1` (configuration not stated): 15.3 µM.
Regarding `CNC(=O)c1cc(Oc2ccc(C3=NNC(c4ccccc4)C3)cc2)ccn1` (configuration not stated), the IC50 was 1.24 µM.
`CNC(=O)c1cc(Oc2ccc(C3=NNC(c4ccc(F)cc4)C3)cc2)ccn1` (configuration not stated): the IC50 came to 9.48 µM.
The same measure, in the same setting: as for `CNC(=O)c1cc(Oc2ccc(C3=NNC(c4cccc([N+](=O)[O-])c4)C3)cc2)ccn1` (configuration not stated), the figure is 35.4 µM; as for `CNC(=O)c1cc(Oc2ccc(C3CC(c4ccc([N+](=O)[O-])cc4)=NN3)cc2)ccn1` (configuration not stated), 8.03 µM; as for `CNC(=O)c1cc(Oc2ccc(C3=NNC(c4ccc(OC)c(OC)c4OC)C3)cc2)ccn1` (configuration not stated), 9.94 µM.

A further assay addresses Vascular endothelial growth factor receptor 2 (Homo sapiens, UniProt P35968). Description: Inhibition of VEGFR2 (unknown origin) incubated for 10 mins using FAM-labeled peptide and ATP by mobility shift assay.
Conditions: not given
As for `CNC(=O)c1cc(Oc2ccc(C3=NNC(c4ccc(OC)cc4)C3)cc2)ccn1` (configuration not stated), the half-maximal inhibitory concentration (IC50) was over 50 µM.
Still for that read-out and setting: the same measure for `CNC(=O)c1cc(Oc2ccc(C3=NNC(c4ccccc4)C3)cc2)ccn1` (configuration not stated): 2.3 µM.
Still for that read-out and setting: as for `CNC(=O)c1cc(Oc2ccc(C3CC(c4ccc([N+](=O)[O-])cc4)=NN3)cc2)ccn1` (configuration not stated), the figure is over 50 µM.

The next assay concerns A549. Briefly: Cytotoxicity against human A549 cells assessed as reduction in cell viability incubated for 72 hrs by MTT assay. To be noted: A549, 72 h. It counts as functional, cell-based. The procedure, abridged:
as §1
`CNC(=O)c1cc(Oc2ccc(C3CC(c4ccc([N+](=O)[O-])cc4)=NN3C(N)=S)cc2)ccn1` (configuration not stated): the IC50 was over 50 µM.
The same measure, in the same setting: as for `CNC(=O)c1cc(Oc2ccc(C3=NN(C(N)=S)C(c4ccc(Cl)cc4)C3)cc2)ccn1` (configuration not stated), the figure is over 50 µM; as for `CNC(=O)c1cc(Oc2ccc(NC(=O)Nc3ccc(Cl)c(C(F)(F)F)c3)cc2)ccn1` [SORAFENIB], 2.92 µM.
On the same count and under the same terms, as for `CNC(=O)c1cc(Oc2ccc(C3CC(c4ccc(Cl)cc4)=NN3)cc2)ccn1` (configuration not stated), the figure is 20.5 µM.
On the same count and under the same terms, the same measure for `CNC(=O)c1cc(Oc2ccc(C3=NNC(c4ccc(OC)cc4)C3)cc2)ccn1` (configuration not stated): 13.1 µM; for `CNC(=O)c1cc(Oc2ccc(C3=NN(C(N)=S)C(c4ccc(C#N)cc4)C3)cc2)ccn1` (configuration not stated): over 50 µM; for `CNC(=O)c1cc(Oc2ccc(C3=NNC(c4ccccc4)C3)cc2)ccn1` (configuration not stated): 8.6 µM.
`CNC(=O)c1cc(Oc2ccc(C3=NNC(c4ccc(F)cc4)C3)cc2)ccn1` (configuration not stated): the IC50 was 15.1 µM.
On the same count and under the same terms, as for `CNC(=O)c1cc(Oc2ccc(C3=NNC(c4cc(OC)c(OC)c(OC)c4)C3)cc2)ccn1` (configuration not stated), the figure is 37.1 µM; as for `CNC(=O)c1cc(Oc2ccc(C3=NN(C(N)=S)C(c4ccc(F)cc4)C3)cc2)ccn1` (configuration not stated), 19.4 µM; as for `CNC(=O)c1cc(Oc2ccc(C3=NN(C(N)=S)C(c4cccc(Cl)c4Cl)C3)cc2)ccn1` (configuration not stated), over 50 µM.
With `CNC(=O)c1cc(Oc2ccc(C3=NNC(c4ccc(OC)c(OC)c4OC)C3)cc2)ccn1` (configuration not stated), the IC50 came to 19 µM.
Still for that read-out and setting: as for `CNC(=O)c1cc(Oc2ccc(C3=NNC(c4ccc(Cl)cc4Cl)C3)cc2)ccn1` (configuration not stated), the figure is 6.93 µM.
Still for that read-out and setting: as for `CNC(=O)c1cc(Oc2ccc(C3=NNC(c4cccc(Cl)c4Cl)C3)cc2)ccn1` (configuration not stated), the figure is 12.1 µM.
Turning to `CNC(=O)c1cc(Oc2ccc(C3=NNC(c4ccc(Cl)c(Cl)c4)C3)cc2)ccn1` (configuration not stated), the IC50 is 10.7 µM.
Still for that read-out and setting: as for `CNC(=O)c1cc(Oc2ccc(C3=NNC(c4ccc([N+](=O)[O-])cc4)C3)cc2)ccn1` (configuration not stated), the figure is 19.5 µM.
Same read-out and setting: as for `CNC(=O)c1cc(Oc2ccc(C3=NNC(c4ccc(Br)cc4)C3)cc2)ccn1` (configuration not stated), the figure is 21 µM; as for `CNC(=O)c1cc(Oc2ccc(C3=NN(C(N)=S)C(c4cccc([N+](=O)[O-])c4)C3)cc2)ccn1` (configuration not stated), over 50 µM; as for `CNC(=O)c1cc(Oc2ccc(C3=NNC(c4ccc(F)cc4Cl)C3)cc2)ccn1` (configuration not stated), 13.7 µM.
Regarding `CNC(=O)c1cc(Oc2ccc(C3=NNC(c4ccc(C#N)cc4)C3)cc2)ccn1` (configuration not stated), the IC50 turned out to be 17.4 µM.

These data come from ChEMBL document CHEMBL4177575 (Bioorg Med Chem, 2017).
